Measured values taken from ChEMBL document CHEMBL1629440, “Synthesis and pharmacological properties of novel hydrophilic 5-HT4 receptor antagonists” (Bioorg Med Chem, 2010).

Key:
[1] = target: Beta-3 adrenergic receptor (Homo sapiens, UniProt P13945); assay: Binding affinity to beta3 adrenergic receptor
[2] = target: Alpha-2A adrenergic receptor (Homo sapiens, UniProt P08913); assay: Binding affinity to alpha2A adrenergic receptor
D(1B) dopamine receptor = D(1B) dopamine receptor (Homo sapiens, UniProt P21918); assay: Binding affinity to dopamine receptor D5
[3] = Binding affinity to opioid receptor Sigma2
D(1A) dopamine receptor = D(1A) dopamine receptor (Homo sapiens, UniProt P21728); assay: Binding affinity to dopamine receptor D1
[4] = target: 5-hydroxytryptamine receptor 2A (Homo sapiens, UniProt P28223); assay: Binding affinity to 5HT2A receptor
[5] = Binding affinity to GABA-A receptor muscimol site
[6] = target: 5-hydroxytryptamine receptor 1D (Homo sapiens, UniProt P28221); assay: Binding affinity to 5HT1D receptor
5-hydroxytryptamine receptor 1D, sequence (P28221 whole entry): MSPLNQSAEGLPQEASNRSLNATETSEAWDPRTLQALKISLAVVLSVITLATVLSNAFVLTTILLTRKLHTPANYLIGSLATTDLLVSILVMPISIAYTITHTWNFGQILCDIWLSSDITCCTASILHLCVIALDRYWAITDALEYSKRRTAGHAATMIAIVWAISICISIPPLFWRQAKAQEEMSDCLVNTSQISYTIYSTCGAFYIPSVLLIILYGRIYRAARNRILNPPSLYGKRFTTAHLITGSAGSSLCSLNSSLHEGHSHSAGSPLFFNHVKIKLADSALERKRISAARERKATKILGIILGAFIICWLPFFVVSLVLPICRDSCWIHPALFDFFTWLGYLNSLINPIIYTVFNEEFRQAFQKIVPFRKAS

[7] = target: 5-hydroxytryptamine receptor 7 (Homo sapiens, UniProt P34969); assay: Binding affinity to 5HT7 receptor
[8] = target: Alpha-1A adrenergic receptor (Homo sapiens, UniProt P35348); assay: Binding affinity to alpha1A adrenergic receptor
Alpha-1A adrenergic receptor, sequence (P35348 whole entry): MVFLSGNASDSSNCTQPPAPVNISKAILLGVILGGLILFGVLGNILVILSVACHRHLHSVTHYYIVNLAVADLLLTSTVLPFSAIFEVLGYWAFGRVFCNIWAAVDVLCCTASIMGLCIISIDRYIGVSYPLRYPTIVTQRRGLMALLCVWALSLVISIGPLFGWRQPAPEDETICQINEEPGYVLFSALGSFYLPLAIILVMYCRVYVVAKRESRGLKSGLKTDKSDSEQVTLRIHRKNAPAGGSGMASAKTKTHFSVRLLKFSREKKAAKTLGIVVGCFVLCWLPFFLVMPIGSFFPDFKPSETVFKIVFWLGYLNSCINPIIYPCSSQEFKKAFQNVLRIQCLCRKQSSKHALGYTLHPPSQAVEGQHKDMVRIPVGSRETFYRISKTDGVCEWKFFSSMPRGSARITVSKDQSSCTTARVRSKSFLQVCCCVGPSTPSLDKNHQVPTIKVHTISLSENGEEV

Mu-type opioid receptor = Mu-type opioid receptor (Homo sapiens, UniProt P35372); assay: Binding affinity to opioid receptor MOR
[9] = target: Kappa-type opioid receptor (Homo sapiens, UniProt P41145); assay: Binding affinity to opioid receptor KOR
Kappa-type opioid receptor, sequence (P41145 whole entry): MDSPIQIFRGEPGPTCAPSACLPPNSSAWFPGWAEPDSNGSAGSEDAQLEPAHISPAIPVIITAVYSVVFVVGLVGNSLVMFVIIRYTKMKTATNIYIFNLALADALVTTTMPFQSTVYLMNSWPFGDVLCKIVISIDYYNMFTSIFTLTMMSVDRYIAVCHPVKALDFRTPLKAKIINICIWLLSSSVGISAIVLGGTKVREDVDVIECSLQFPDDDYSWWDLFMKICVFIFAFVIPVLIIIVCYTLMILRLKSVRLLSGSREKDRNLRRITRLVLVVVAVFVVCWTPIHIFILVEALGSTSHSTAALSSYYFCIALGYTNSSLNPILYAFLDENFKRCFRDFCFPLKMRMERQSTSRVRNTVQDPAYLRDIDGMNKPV

Histamine H4 receptor = Histamine H4 receptor (Homo sapiens, UniProt Q9H3N8); assay: Binding affinity to Histamine receptor H4
[10] = target: T1, 5-hydroxytryptamine receptor 4 (Homo sapiens, UniProt Q13639); assay: Displacement of [3H]GR113808 from human 5HT4 receptor expressed in HEK293 cells by liquid scintillation counting; format: cell-based
T1 sequence (Q13639 whole entry): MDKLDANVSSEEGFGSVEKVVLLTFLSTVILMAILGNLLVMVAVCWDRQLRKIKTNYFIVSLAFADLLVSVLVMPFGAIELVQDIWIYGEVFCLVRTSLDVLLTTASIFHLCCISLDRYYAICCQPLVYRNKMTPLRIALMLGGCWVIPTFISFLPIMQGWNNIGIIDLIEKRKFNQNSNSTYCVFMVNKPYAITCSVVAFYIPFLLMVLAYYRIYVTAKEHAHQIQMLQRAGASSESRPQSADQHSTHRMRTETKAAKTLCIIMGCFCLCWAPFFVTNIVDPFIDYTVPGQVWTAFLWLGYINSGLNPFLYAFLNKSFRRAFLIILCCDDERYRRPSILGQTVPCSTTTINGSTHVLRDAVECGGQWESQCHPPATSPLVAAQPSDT
Procedure, shortened: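 Membranes from HEK293 line stably expressing human 5-HT4(b) at high level (5000 fmol/mg). Incubated with 0.3 nM [3H]GR113808 and 21 competitor concentrations in Tris-HCl pH 7.5, EDTA, EGTA, 2 mM MgCl2, ascorbate, 0.1% BSA, 100 µM GTP, room temperature 1 h. Filtered onto PEI-soaked filters, washed, scintillation counted. Ki derived from IC50 via Ki = IC50/(1+L/Kd).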

[11] = target: 5-hydroxytryptamine receptor 2C (Homo sapiens, UniProt P28335); assay: Binding affinity to 5HT2C receptor
5-hydroxytryptamine receptor 2C, sequence (P28335 whole entry): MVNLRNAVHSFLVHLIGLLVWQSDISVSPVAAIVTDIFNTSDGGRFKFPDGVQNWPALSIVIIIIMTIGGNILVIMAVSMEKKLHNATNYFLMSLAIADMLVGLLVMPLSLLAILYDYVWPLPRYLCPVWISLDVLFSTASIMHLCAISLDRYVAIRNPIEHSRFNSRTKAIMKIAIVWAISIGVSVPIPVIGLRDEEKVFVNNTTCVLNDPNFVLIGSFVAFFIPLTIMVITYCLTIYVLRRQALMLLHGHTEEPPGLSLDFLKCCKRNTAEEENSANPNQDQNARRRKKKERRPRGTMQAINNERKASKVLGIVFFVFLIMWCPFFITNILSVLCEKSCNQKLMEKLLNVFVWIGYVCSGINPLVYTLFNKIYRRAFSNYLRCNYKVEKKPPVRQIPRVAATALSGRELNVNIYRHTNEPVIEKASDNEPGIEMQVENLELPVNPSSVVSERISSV

[12] = target: Alpha-1B adrenergic receptor (Homo sapiens, UniProt P35368); assay: Binding affinity to Alpha-1B adrenergic receptor
[13] = target: Muscarinic acetylcholine receptor M3 (Homo sapiens, UniProt P20309); assay: Binding affinity to muscarinic acetylcholine receptor M3
[14] = target: Sodium-dependent dopamine transporter (Homo sapiens, UniProt Q01959); assay: Binding affinity to DAT
[15] = target: 5-hydroxytryptamine receptor 6 (Homo sapiens, UniProt P50406); assay: Binding affinity to 5HT6 receptor
[16] = target: Sodium-dependent serotonin transporter (Homo sapiens, UniProt P31645); assay: Binding affinity to SERT
[17] = target: Beta-2 adrenergic receptor (Homo sapiens, UniProt P07550); assay: Binding affinity to beta2 adrenergic receptor
Beta-2 adrenergic receptor, sequence (P07550 whole entry): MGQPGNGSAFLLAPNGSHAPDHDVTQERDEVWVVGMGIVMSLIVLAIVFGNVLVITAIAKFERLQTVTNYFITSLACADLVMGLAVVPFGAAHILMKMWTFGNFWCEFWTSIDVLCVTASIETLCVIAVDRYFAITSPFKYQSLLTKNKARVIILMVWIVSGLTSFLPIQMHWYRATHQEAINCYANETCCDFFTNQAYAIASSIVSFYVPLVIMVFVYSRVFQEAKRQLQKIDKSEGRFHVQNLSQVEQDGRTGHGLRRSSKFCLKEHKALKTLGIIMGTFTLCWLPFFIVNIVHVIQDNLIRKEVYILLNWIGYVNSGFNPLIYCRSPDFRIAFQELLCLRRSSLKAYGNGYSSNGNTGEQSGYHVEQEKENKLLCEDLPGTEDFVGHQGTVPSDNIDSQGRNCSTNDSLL

[18] = Lipophilicity, log D of the compound in octanol buffer at pH 7.4; format: physicochemical
Procedure, shortened: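 Distribution between octanol and aqueous buffer at pH 7.4. Both phases were diluted and ligand concentration in each measured by HPLC. Not determined where micelles formed.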

Histamine H3 receptor = Histamine H3 receptor (Homo sapiens, UniProt Q9Y5N1); assay: Binding affinity to Histamine receptor H3
[19] = target: 5-hydroxytryptamine receptor 1E (Homo sapiens, UniProt P28566); assay: Binding affinity to 5HT1E receptor
[20] = target: Delta-type opioid receptor (Homo sapiens, UniProt P41143); assay: Binding affinity to opioid receptor DOR
[21] = target: Muscarinic acetylcholine receptor M2 (Homo sapiens, UniProt P08172); assay: Binding affinity to muscarinic acetylcholine receptor M2
[22] = target: 5-hydroxytryptamine receptor 5A (Homo sapiens, UniProt P47898); assay: Binding affinity to 5HT5A receptor
[23] = target: 5-hydroxytryptamine receptor 1B (Homo sapiens, UniProt P28222); assay: Binding affinity to 5HT1B receptor
[24] = target: 5-hydroxytryptamine receptor 3A (Homo sapiens, UniProt P46098); assay: Binding affinity to 5HT3 receptor
[25] = target: Muscarinic acetylcholine receptor M4 (Homo sapiens, UniProt P08173); assay: Binding affinity to muscarinic acetylcholine receptor M4
[26] = target: Muscarinic acetylcholine receptor M5 (Homo sapiens, UniProt P08912); assay: Binding affinity to muscarinic acetylcholine receptor M5
[27] = target: Alpha-1D adrenergic receptor (Homo sapiens, UniProt P25100); assay: Binding affinity to Alpha-1D adrenergic receptor
Alpha-1D adrenergic receptor, sequence (P25100 whole entry): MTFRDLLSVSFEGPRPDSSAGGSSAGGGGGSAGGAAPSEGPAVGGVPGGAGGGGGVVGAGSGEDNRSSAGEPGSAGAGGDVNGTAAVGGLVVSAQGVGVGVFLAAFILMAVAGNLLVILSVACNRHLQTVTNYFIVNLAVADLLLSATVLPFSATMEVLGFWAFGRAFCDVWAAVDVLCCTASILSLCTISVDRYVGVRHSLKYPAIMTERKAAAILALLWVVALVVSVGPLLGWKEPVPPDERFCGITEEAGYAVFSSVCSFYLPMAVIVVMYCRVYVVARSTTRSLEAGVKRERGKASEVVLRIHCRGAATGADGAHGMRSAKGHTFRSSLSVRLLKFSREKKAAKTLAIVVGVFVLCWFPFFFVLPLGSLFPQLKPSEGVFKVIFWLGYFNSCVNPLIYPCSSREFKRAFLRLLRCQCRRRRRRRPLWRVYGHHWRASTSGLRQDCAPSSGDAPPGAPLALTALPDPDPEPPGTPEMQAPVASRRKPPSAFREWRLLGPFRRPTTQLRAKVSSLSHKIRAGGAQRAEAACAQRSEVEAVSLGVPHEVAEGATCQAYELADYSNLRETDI

[28] = target: 5-hydroxytryptamine receptor 2B (Homo sapiens, UniProt P41595); assay: Binding affinity to 5HT2B receptor
5-hydroxytryptamine receptor 2B, sequence (P41595 whole entry): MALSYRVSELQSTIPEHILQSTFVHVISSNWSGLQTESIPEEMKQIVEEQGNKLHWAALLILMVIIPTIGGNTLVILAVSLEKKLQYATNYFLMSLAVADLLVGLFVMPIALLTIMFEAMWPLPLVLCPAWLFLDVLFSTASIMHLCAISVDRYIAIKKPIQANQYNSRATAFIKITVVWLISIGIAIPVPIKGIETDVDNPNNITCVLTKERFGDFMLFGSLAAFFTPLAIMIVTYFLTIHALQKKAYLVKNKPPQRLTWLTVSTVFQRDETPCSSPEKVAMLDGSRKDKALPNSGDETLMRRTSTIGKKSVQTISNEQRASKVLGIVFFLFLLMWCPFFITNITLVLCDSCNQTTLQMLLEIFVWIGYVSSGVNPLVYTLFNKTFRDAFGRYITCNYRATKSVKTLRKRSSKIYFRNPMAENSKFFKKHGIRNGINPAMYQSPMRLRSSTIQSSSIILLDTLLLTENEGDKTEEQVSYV

[29] = Binding affinity to GABA receptor BDZ-site
[30] = target: Muscarinic acetylcholine receptor M1 (Homo sapiens, UniProt P11229); assay: Binding affinity to muscarinic acetylcholine receptor M1
Muscarinic acetylcholine receptor M1, sequence (P11229 whole entry): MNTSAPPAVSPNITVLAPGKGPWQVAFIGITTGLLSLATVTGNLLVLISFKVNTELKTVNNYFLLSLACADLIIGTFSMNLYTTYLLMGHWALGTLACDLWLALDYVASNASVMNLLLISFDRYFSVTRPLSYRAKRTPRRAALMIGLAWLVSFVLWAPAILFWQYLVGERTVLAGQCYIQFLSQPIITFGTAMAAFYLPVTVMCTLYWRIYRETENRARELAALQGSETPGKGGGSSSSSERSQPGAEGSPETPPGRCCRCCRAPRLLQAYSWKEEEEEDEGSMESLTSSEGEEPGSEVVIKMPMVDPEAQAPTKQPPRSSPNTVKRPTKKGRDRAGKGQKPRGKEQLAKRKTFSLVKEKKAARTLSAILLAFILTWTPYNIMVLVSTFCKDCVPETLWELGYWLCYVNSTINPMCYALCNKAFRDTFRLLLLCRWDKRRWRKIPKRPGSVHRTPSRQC

[31] = target: T1, 5-hydroxytryptamine receptor 4; assay: Antagonistic activity at human 5HT4 receptor expressed in HEK293 cells assessed as inhibition of 5-HT stimulated ADCY activity after 20 mins; format: functional, cell-based
Procedure, shortened: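 Membranes from HEK293 cells stably expressing human 5-HT4(b) at low level (400 fmol/mg). Adenylyl cyclase activity was stimulated by 1 µM 5-HT with 21 antagonist concentrations, 0.1 mM [α-32P]ATP, 4 mM MgCl2, 1 mM IBMX, GTP and ATP-regenerating system, 32 °C, 20 min. [32P]cAMP was isolated on Dowex/alumina columns. IC50 was fitted by non-linear regression and Kb calculated using 5-HT EC50.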

[32] = target: Alpha-2C adrenergic receptor (Homo sapiens, UniProt P18825); assay: Binding affinity to Alpha-2C adrenergic receptor
[33] = target: Beta-1 adrenergic receptor (Homo sapiens, UniProt P08588); assay: Binding affinity to beta1 adrenergic receptor
D(3) dopamine receptor = D(3) dopamine receptor (Homo sapiens, UniProt P35462); assay: Binding affinity to dopamine receptor D3
D(4) dopamine receptor = D(4) dopamine receptor (Homo sapiens, UniProt P21917); assay: Binding affinity to dopamine receptor D4
Histamine H2 receptor = Histamine H2 receptor (Homo sapiens, UniProt P25021); assay: Binding affinity to Histamine receptor H2
Histamine H2 receptor, sequence (P25021 whole entry): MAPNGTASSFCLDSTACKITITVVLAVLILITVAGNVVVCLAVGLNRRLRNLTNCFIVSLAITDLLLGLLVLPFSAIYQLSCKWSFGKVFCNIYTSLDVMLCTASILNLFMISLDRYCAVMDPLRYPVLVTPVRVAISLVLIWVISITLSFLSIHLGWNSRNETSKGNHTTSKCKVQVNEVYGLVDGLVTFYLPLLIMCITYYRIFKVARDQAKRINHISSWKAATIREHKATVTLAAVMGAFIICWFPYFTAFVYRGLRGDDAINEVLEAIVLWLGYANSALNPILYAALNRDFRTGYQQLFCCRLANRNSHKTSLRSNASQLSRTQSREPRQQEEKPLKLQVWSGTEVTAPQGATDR

[34] = target: Alpha-2B adrenergic receptor (Homo sapiens, UniProt P18089); assay: Binding affinity to alpha2B adrenergic receptor
D(2) dopamine receptor = D(2) dopamine receptor (Homo sapiens, UniProt P14416); assay: Binding affinity to dopamine receptor D2
D(2) dopamine receptor, sequence (P14416 whole entry): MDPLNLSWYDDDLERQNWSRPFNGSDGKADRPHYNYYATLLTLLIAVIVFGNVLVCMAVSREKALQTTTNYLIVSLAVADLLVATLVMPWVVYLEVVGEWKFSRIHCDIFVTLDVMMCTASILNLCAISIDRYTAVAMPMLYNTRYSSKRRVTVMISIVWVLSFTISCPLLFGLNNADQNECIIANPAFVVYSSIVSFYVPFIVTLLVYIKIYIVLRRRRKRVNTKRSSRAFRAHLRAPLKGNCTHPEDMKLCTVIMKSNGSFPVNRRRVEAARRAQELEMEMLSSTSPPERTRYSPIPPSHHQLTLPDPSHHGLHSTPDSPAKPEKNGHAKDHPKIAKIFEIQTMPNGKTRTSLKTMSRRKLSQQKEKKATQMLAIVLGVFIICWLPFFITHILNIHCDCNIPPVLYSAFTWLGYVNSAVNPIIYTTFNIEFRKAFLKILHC

[35] = target: 5-hydroxytryptamine receptor 1A (Homo sapiens, UniProt P08908); assay: Binding affinity to 5HT1A receptor
Histamine H1 receptor = Histamine H1 receptor (Homo sapiens, UniProt P35367); assay: Binding affinity to Histamine receptor H1
[36] = target: Sigma non-opioid intracellular receptor 1 (Homo sapiens, UniProt Q99720); assay: Binding affinity to opioid receptor Sigma1

With `O=C(O)CCCCCN1CCC(CNC(=O)c2c3n(c4ccccc24)CCCO3)CC1` the Ki [1] was greater than 10 µM, the Ki [2] was greater than 10 µM and the Ki (D(1B) dopamine receptor) was greater than 10 µM. For the same compound, the pKi [3] was less than 5, the Ki (D(1A) dopamine receptor) was greater than 10 µM and the Ki [4] was greater than 10 µM. It also gave a pKi [5] of less than 5, a Ki [6] greater than 10 µM and a Ki [7] greater than 10 µM. For the same compound, the Ki [8] was greater than 10 µM, the Ki (Mu-type opioid receptor) was greater than 10 µM and the Ki [9] was greater than 10 µM. The Ki (Histamine H4 receptor) was greater than 10 µM, the Ki [10] was 0.00155 µM and the Ki [11] was greater than 10 µM. For the same compound, the Ki [12] was greater than 10 µM, the Ki [13] was greater than 10 µM and the Ki [14] was greater than 10 µM. The Ki [15] was greater than 10 µM, the Ki [16] was greater than 10 µM and the Ki [17] was greater than 10 µM. It also gave a logD [18] of -1.3, a Ki (Histamine H3 receptor) greater than 10 µM and a Ki [19] greater than 10 µM. The Ki [20] was greater than 10 µM, the Ki [21] was greater than 10 µM and the Ki [22] was greater than 10 µM. It also gave a Ki [23] greater than 10 µM, a Ki [24] greater than 10 µM and a Ki [25] greater than 10 µM. For the same compound, the Ki [26] was greater than 10 µM, the Ki [27] was greater than 10 µM and the Ki [28] was greater than 10 µM. It also gave a pKi [29] of less than 5, a Ki [30] greater than 10 µM and a pKb [31] of 7.94. The Ki [32] was greater than 10 µM, the Ki [33] was greater than 10 µM and the Ki (D(3) dopamine receptor) was greater than 10 µM. The Ki (D(4) dopamine receptor) was greater than 10 µM, the Ki (Histamine H2 receptor) was greater than 10 µM and the Ki [34] was greater than 10 µM. It also gave a Ki (D(2) dopamine receptor) greater than 10 µM, a Ki [35] greater than 10 µM and a Ki (Histamine H1 receptor) greater than 10 µM.
With `COC(=O)CCCCCN1CCC(CNC(=O)c2c3n(c4ccccc24)CCCO3)CC1` the Ki [1] was greater than 10 µM, the Ki [2] was greater than 10 µM and the Ki (D(1B) dopamine receptor) was greater than 10 µM. For the same compound, the pKi [3] was less than 5, the Ki (D(1A) dopamine receptor) was greater than 10 µM and the Ki [4] was 6.31 µM. For the same compound, the pKi [5] was less than 5, the Ki [6] was 3.16 µM and the Ki [7] was greater than 10 µM. For the same compound, the Ki [8] was greater than 10 µM, the Ki (Mu-type opioid receptor) was greater than 10 µM and the Ki [9] was greater than 10 µM. The Ki (Histamine H4 receptor) was greater than 10 µM, the Ki [10] was 0.000107 µM and the Ki [11] was greater than 10 µM. For the same compound, the Ki [12] was greater than 10 µM, the Ki [13] was greater than 10 µM and the Ki [14] was greater than 10 µM. The Ki [15] was greater than 10 µM, the Ki [16] was greater than 10 µM and the Ki [17] was greater than 10 µM. For the same compound, the logD [18] was 2.2, the Ki (Histamine H3 receptor) was greater than 10 µM and the Ki [19] was greater than 10 µM. It also gave a Ki [20] greater than 10 µM, a Ki [21] of 2.51 µM and a Ki [22] greater than 10 µM. For the same compound, the Ki [23] was greater than 10 µM, the Ki [24] was 2.51 µM and the Ki [25] was greater than 10 µM. For the same compound, the Ki [26] was greater than 10 µM, the Ki [27] was greater than 10 µM and the Ki [28] was 0.316 µM. The pKi [29] was less than 5, the Ki [30] was greater than 10 µM and the pKb [31] was 9.13. For the same compound, the Ki [32] was greater than 10 µM, the Ki [33] was greater than 10 µM and the Ki (D(3) dopamine receptor) was greater than 10 µM. The Ki [36] was 0.398 µM, the Ki (D(4) dopamine receptor) was greater than 10 µM and the Ki (Histamine H2 receptor) was 3.16 µM. It also gave a Ki [34] of 1.26 µM, a Ki (D(2) dopamine receptor) greater than 10 µM and a Ki [35] greater than 10 µM. It also gave a Ki (Histamine H1 receptor) of 1.26 µM.
